Measured values published in ChEMBL document CHEMBL3271987, “Novel pyrazolo, isoxazolo, and thiazolo steroidal systems and model analogs containing dimethyoxylaryl (or dihydroxylaryl) groups and derivatives. Synthesis, spectral properties, and biological activity” (1976).
Calls of active or inactive are those of the source. The rule behind the calls is not given here.

Experiments:
[1] = system: KB; assay: Growth inhibition of human KB cells at 25 ug/ml after 7 days by microscopy
[2] = system: Pseudomonas fluorescens; assay: Antibacterial activity against Pseudomonas fluorescens at 91 ug/ml measured up to 24 hrs by spectrophotometry; type: functional, organism-based
How it was run: (§1)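 Compound suspended in water with 0.1% Me2SO and added to tube cultures of the bacterium growing on glucose minimal medium, to a maximum final concentration of 91 μg/ml. Growth followed by periodic absorbance readings at 540 nm over 24 hr of incubation. Complete inhibition scored at concentration limits of 1 and 91 μg/ml.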

[3] = system: Bacillus subtilis; assay: Antibacterial activity against Bacillus subtilis at 91 ug/ml measured up to 24 hrs by spectrophotometry; type: functional, organism-based
How it was run: as §1

[4] = system: KB; assay: Growth inhibition of human KB cells at 150 ug/ml after 7 days by microscopy; type: functional, cell-based
[5] = system: Staphylococcus aureus; assay: Antibacterial activity against Staphylococcus aureus clinical isolate at 91 ug/ml measured up to 24 hrs by spectrophotometry; type: functional, organism-based
How it was run: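 A recent clinical isolate was grown in tube cultures of nutrient broth. Compound was suspended in water containing 0.1% Me2SO and added to a maximum final concentration of 91 μg/ml. Absorbance at 540 nm was read periodically during 24 hr of incubation.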

[6] = system: KB; assay: Growth inhibition of human KB cells at 10 ug/ml after 7 days by microscopy; type: functional; conditions: 168 h, read-out: GI
[7] = system: KB; assay: Growth inhibition of human KB cells at < 25 ug/ml after 7 days by microscopy; type: functional
[8] = system: KB; assay: Growth inhibition of human KB cells at 25 ug/ml after 7 days by microscopy; type: functional; conditions: 168 h, read-out: GI
[9] = system: KB; assay: Growth inhibition of human KB cells at 25 to 100 ug/ml after 7 days by microscopy; type: functional, cell-based
[10] = system: KB; assay: Growth inhibition of human KB cells at 50 ug/ml after 7 days by microscopy; type: functional; conditions: 168 h, read-out: GI
[11] = system: KB; assay: Growth inhibition of human KB cells at 12 ug/ml after 7 days by microscopy; type: functional, cell-based
[12] = system: L1210; assay: Antitumor activity against mouse L1210 cells allografted in BDF1 mouse assessed as increase in life span at 0.2 mg, ip qd for 5 days relative to control; type: functional
How it was run: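 Female BDF1 mice, 35 days old, ten per group, given 1 × 10⁶ viable L1210 cells ip on day 0. Treatment on days 1–5 was 0.2 mg per injection ip, once daily (1 mg total), suspended in saline with 0.05% carboxymethylcellulose. Controls received carrier only. Readout was the ratio of mean survival time (days) of treated to control mice (T/C).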

COc1cc2c(cc1OC)C1=NNC(=O)[C@@]1(C)CC2
growth inhibition (GI) [1]: 50% | growth inhibition (GI) [2]: inactive | growth inhibition (GI) [3]: Active

COc1cc2c(cc1OC)-c1nc(N)sc1CC2
growth inhibition (GI) [1]: 50% | growth inhibition (GI) [2]: inactive | growth inhibition (GI) [3]: Active | growth inhibition (GI) [4]: Active

COc1ccc2c(c1)CCc1cnn([C@H]3O[C@H](COC(C)=O)[C@@H](OC(C)=O)[C@H](OC(C)=O)[C@H]3OC(C)=O)c1-2
growth inhibition (GI) [1]: 50% | growth inhibition (GI) [2]: Active | growth inhibition (GI) [3]: Active | growth inhibition (GI) [5]: Active

COc1cc2c(cc1OC)-c1c(cnn1S(=O)(=O)c1ccc(C)cc1)CC2
growth inhibition (GI) [2]: inactive | growth inhibition (GI) [3]: inactive

COc1ccc2c3c(ccc2c1)-c1c(cnn1[C@H]1O[C@H](CO)[C@@H](O)[C@H](O)[C@H]1O)CC3
growth inhibition (GI) [2]: inactive | growth inhibition (GI) [3]: inactive

COc1cc2c(cc1OC)-c1nc(Nc3ccccc3)sc1CC2
growth inhibition (GI) [1]: 50% | growth inhibition (GI) [2]: inactive | growth inhibition (GI) [3]: Active

Oc1cc2ccc3c(c2cc1O)CCc1cnn(-c2ccc(F)cc2)c1-3
inhibition of growth at 10 µg/mL [6]: 50% | growth inhibition (GI) [2]: inactive | growth inhibition (GI) [3]: Active | growth inhibition (GI) [7]: 50%

Oc1cc2ccc3c(c2cc1O)CCc1cn[nH]c1-3
growth inhibition (GI) [2]: inactive | growth inhibition (GI) [3]: inactive

C=CCNc1nc2c(s1)CCc1cc(OC)c(OC)cc1-2
inhibition of growth at 25 µg/mL [8]: 50% | growth inhibition (GI) [2]: inactive | growth inhibition (GI) [3]: Active | growth inhibition (GI) [4]: Active

Oc1cc2c(cc1O)-c1c(cnn1-c1ccccc1)CC2
growth inhibition (GI) [2]: inactive | growth inhibition (GI) [3]: Active | growth inhibition (GI) [7]: 50%

Oc1ccc(-n2ncc3c2-c2cc(O)c(O)cc2CC3)cc1
growth inhibition (GI) [2]: inactive | growth inhibition (GI) [3]: inactive

COc1cc2c(cc1OC)C1=NN(c3ccccc3)C(=O)[C@H]1CC2
growth inhibition (GI) [2]: inactive | growth inhibition (GI) [3]: inactive

COc1cc2c(cc1OC)-c1c(cnn1[C@H]1O[C@H](CO)[C@@H](O)[C@H](O)[C@H]1O)CC2
growth inhibition (GI) [2]: inactive | growth inhibition (GI) [3]: inactive

COc1ccc2c3c(ccc2c1)-c1c(cnn1[C@H]1O[C@H](COC(C)=O)[C@@H](OC(C)=O)[C@H](OC(C)=O)[C@H]1OC(C)=O)CC3
growth inhibition (GI) [2]: inactive | growth inhibition (GI) [3]: Active | growth inhibition (GI) [7]: 50%

COc1ccc(-n2ncc3c2-c2cc(OC)c(OC)cc2CC3)cc1
growth inhibition (GI) [2]: inactive | growth inhibition (GI) [3]: Active | growth inhibition (GI) [9]: inactive

COc1ccc2c(c1)CCc1cnn(-c3ccccc3)c1-2
growth inhibition (GI) [2]: inactive | growth inhibition (GI) [3]: Active

COc1cc2c(cc1OC)-c1oncc1CC2
growth inhibition (GI) [2]: inactive | growth inhibition (GI) [3]: Active | growth inhibition (GI) [9]: inactive

COc1cc2c(cc1OC)C1=NN(c3ccc(F)cc3)C(=O)[C@H]1CC2
growth inhibition (GI) [2]: inactive | growth inhibition (GI) [3]: inactive

Oc1ccc2c(c1)CCc1cnn(-c3ccccc3)c1-2
growth inhibition (GI) [2]: inactive | growth inhibition (GI) [3]: inactive

COc1cc2c(cc1OC)-c1[nH]ncc1CC2
inhibition of growth at 25 µg/mL [8]: 50% | inhibition of growth at 50 µg/mL [10]: 69% | growth inhibition (GI) [2]: inactive | growth inhibition (GI) [3]: Active

COc1cc2c(cc1OC)-c1c(cnn1[C@H]1O[C@H](COC(C)=O)[C@@H](OC(C)=O)[C@H](OC(C)=O)[C@H]1OC(C)=O)CC2
growth inhibition (GI) [2]: inactive | growth inhibition (GI) [3]: inactive

COc1cc2ccc3c(c2cc1OC)CCc1cnn(-c2ccc(F)cc2)c1-3
growth inhibition (GI) [2]: inactive | growth inhibition (GI) [3]: inactive

COc1cc2c(cc1OC)-c1nocc1CC2
growth inhibition (GI) [2]: inactive | growth inhibition (GI) [3]: inactive

COc1cc2c(cc1OC)C1=NNC(=O)[C@H]1CC2
growth inhibition (GI) [2]: inactive | growth inhibition (GI) [3]: inactive

COc1cc2c(cc1OC)-c1nc(C)sc1CC2
growth inhibition (GI) [2]: inactive | growth inhibition (GI) [3]: inactive

COc1cc2c(cc1OC)-c1c(cnn1-c1ccccc1)CC2
growth inhibition (GI) [2]: inactive | growth inhibition (GI) [3]: Active

COc1cc2ccc3c(c2cc1OC)CCc1cn[nH]c1-3
growth inhibition (GI) [2]: inactive | growth inhibition (GI) [3]: Active | growth inhibition (GI) [9]: inactive

Oc1cc2c(cc1O)-c1[nH]ncc1CC2
growth inhibition (GI) [2]: inactive | growth inhibition (GI) [3]: Active | growth inhibition (GI) [11]: Active | Ratio [12]: 1.14 | growth inhibition (GI) [7]: 50%

COc1ccc2c(c1)CC[C@@H]1C(=O)NN=C21
growth inhibition (GI) [1]: 50% | growth inhibition (GI) [2]: inactive | growth inhibition (GI) [3]: Active

COc1cc2ccc3c(c2cc1OC)CCc1cnoc1-3
growth inhibition (GI) [2]: inactive | growth inhibition (GI) [3]: Active
